# Measured values from ChEMBL document CHEMBL1124401, “1-(2,3-Dideoxy-beta-D-glycero-pent-2-enofuranosyl)thymine. A highly potent and selective anti-HIV agent” (J Med Chem, 1989).
# What was measured:
# [1] = tested on: Human immunodeficiency virus; experiment: The inhibition of compound was determined by reverse transcriptase assay using RNA as template; assay type: functional
# How it was run: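 HIV reverse transcriptase assay with poly(rA):oligo(dT) as RNA template/primer. Various triphosphate concentrations were tested, and Ki was derived from Dixon plots.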
# [2] = tested on: Human immunodeficiency virus; experiment: The inhibition of compound was determined by reverse transcriptase assay using DNA as template; assay type: functional
# How it was run: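 HIV reverse transcriptase assay (DNA-dependent DNA polymerase activity) with poly(dA):oligo(dT) as DNA template/primer. Various triphosphate concentrations were tested, and Ki was derived from Dixon plots.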
# [3] = The 50% inhibitory concentration expresses cellular toxicity measured against normal human erythrocyte progenitor cells (BFU-E); conditions: read-out: ID50 (the source's name)
# CCRF-CEM [4] = experiment: In vitro antiviral test was performed on HIV(LAV strain) infected CEM cells; assay type: functional; conditions: Homo sapiens, read-out: ID50 (the source's name)
# How it was run: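 CEM-F cells infected with about 30 TCID50 of HIV (LAV strain), held 45 min at 37 °C, then given compound at various concentrations in culture medium and incubated 8 days. Virus expression read as p24 gag antigen in culture supernatant by sandwich/enzyme-capture ELISA. ID50 (μM) taken as the dose inhibiting 50% of virus expression.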
# [5] = The 90% inhibitory concentration expresses cellular toxicity measured against normal human granulocyte-monocyte cells
# [6] = The 50% inhibitory concentration expresses cellular toxicity measured against normal human granulocyte-monocyte cells
# CCRF-CEM [7] = experiment: Cellular toxicity was measured in CEM cells after 8 days by using a [3H]- thymidine uptake assay; assay type: cell-based; conditions: human, 192 h, read-out: TCID50
# How it was run: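 Uninfected CEM cells treated with various compound concentrations for 8 days; cytotoxicity read by [3H]thymidine uptake and expressed as 50% tissue culture inhibitory dose (TCID50).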
# [8] = Cellular toxicity was measured in normal human granulocyte-monocyte progenitor cells (CFU-GM); conditions: read-out: ID50 (the source's name)
# CCRF-CEM [9] = experiment: Cellular toxicity measured in CEM cells
SMILES,Ki [1],Ki [2],CC50 [3],IC50 (CCRF-CEM [4]),ID90 [5],ID50 [6],CC50 (CCRF-CEM [7]),CC50 [8],CC50 (CCRF-CEM [9])
Cc1cn([C@H]2CC[C@@H](COP(=O)(O)OP(=O)(O)OP(=O)(O)O)O2)c(=O)[nH]c1=O,0.05 µM,84 µM,,,,,,,
Cc1cn([C@H]2C=C[C@@H](COP(=O)(O)OP(=O)(O)OP(=O)(O)O)O2)c(=O)[nH]c1=O [STAVUDINE TRIPHOSPHATE],0.032 µM,70 µM,,,,,,,
Cc1cn([C@H]2C=C[C@@H](CO)O2)c(=O)[nH]c1=O [STAVUDINE],,,10 µM,0.15 µM,> 100 µM,100 µM,90 µM,,
Cc1cn([C@H]2C[C@H](N=[N+]=[N-])[C@@H](COP(=O)(O)OP(=O)(O)OP(=O)(O)O)O2)c(=O)[nH]c1=O [ZIDOVUDINE TRIPHOSPHATE],0.007 µM,84 µM,,,,,,,
Cc1cn([C@H]2C[C@H](N=[N+]=[N-])[C@@H](CO)O2)c(=O)[nH]c1=O [ZIDOVUDINE],,,6.7 µM,0.1 µM,20 µM,,,1 µM,29 µM
